Assay results as given in ChEMBL document CHEMBL3804758, “Click-based synthesis and antitubercular evaluation of novel dibenzo[b,d]thiophene-1,2,3-triazoles with piperidine, piperazine, morpholine and thiomorpholine appendages” (Bioorg Med Chem Lett, 2016).
≈ marks a conversion by molar mass, not a printed value.

Tested on: Mycobacterium tuberculosis
Experiment: Antimycobacterial activity against Mycobacterium tuberculosis H37Rv ATCC 27294 after 28 days by agar dilution technique
Format: functional
Details: H37Rv ATCC 27294, 672 h
Outline: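 Agar dilution in Middlebrook 7H11 with OADC supplement. Two-fold serial dilutions from 50.0 down to 0.4 µg/mL were incorporated into the agar. Inoculum of H37Rv came from fresh 7H11/OADC slants, suspended in saline diluted to […]. 5 μL was spotted per tube, incubated at 37 °C and read after 28 days. MIC was the lowest concentration giving complete growth inhibition, done in triplicate.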

`Cc1ccc(-c2cn(C(CN3CCNCC3)c3ccc4sc5ccccc5c4c3)nn2)cc1` (stereo not drawn) showed an MIC of 6.25 µg/mL (≈ 13.8 µM).

For `CCCCc1cn(C(CN2CCNCC2)c2ccc3sc4ccccc4c3c2)nn1` (stereo not drawn), the MIC was 12.5 µg/mL (≈ 29.8 µM).

Work on `c1ccc(-c2cn(C(CN3CCNCC3)c3ccc4sc5ccccc5c4c3)nn2)cc1` (stereo not drawn) yielded an MIC of 12.5 µg/mL (≈ 28.4 µM).

Compound `O=[N+]([O-])c1ccc(-c2cn(C(CN3CCCCC3)c3ccc4sc5ccccc5c4c3)nn2)cc1` (stereo not drawn) has an MIC of 50 µg/mL (≈ 103 µM).

In the case of `Cc1ccc(-c2cn(C(CN3CCCCC3)c3ccc4sc5ccccc5c4c3)nn2)cc1` (stereo not drawn), the MIC is reported as 50 µg/mL (≈ 110 µM).

Compound `Fc1ccc(-c2cn(C(CN3CCNCC3)c3ccc4sc5ccccc5c4c3)nn2)c(Cl)c1` (stereo not drawn) has an MIC of 1.56 µg/mL (≈ 3.17 µM).

For `Cc1ccc(-c2cn(C(CN3CCN(CCO)CC3)c3ccc4sc5ccccc5c4c3)nn2)cc1` (stereo not drawn), the MIC was 50 µg/mL (≈ 100 µM).

For `CCCCc1cn(C(CN2CCN(CCO)CC2)c2ccc3sc4ccccc4c3c2)nn1` (stereo not drawn), the MIC was 6.25 µg/mL (≈ 13.5 µM).

`CC(C)(C)c1ccc(-c2cn(C(CN3CCSCC3)c3ccc4sc5ccccc5c4c3)nn2)cc1` (stereo not drawn) gave an MIC of 6.25 µg/mL (≈ 12.2 µM).

Work on `Fc1ccc(-c2cn(C(CN3CCCCC3)c3ccc4sc5ccccc5c4c3)nn2)c(Cl)c1` (stereo not drawn) yielded an MIC of 50 µg/mL (≈ 102 µM).

For `O=[N+]([O-])c1ccc(-c2cn(C(CN3CCNCC3)c3ccc4sc5ccccc5c4c3)nn2)cc1` (stereo not drawn), the MIC was 3.12 µg/mL (≈ 6.44 µM).

Work on `c1ccc(-c2cn(C(CN3CCOCC3)c3ccc4sc5ccccc5c4c3)nn2)cc1` (stereo not drawn) yielded an MIC of 50 µg/mL (≈ 113 µM).

`CC(C)(C)c1ccc(-c2cn(C(CN3CCN(CCO)CC3)c3ccc4sc5ccccc5c4c3)nn2)cc1` (stereo not drawn) showed an MIC of 25 µg/mL (≈ 46.3 µM).

With `CCCCc1cn(C(CN2CCOCC2)c2ccc3sc4ccccc4c3c2)nn1` (stereo not drawn) the MIC was 50 µg/mL (≈ 119 µM).

Work on `Cc1ccc(-c2cn(C(CN3CCOCC3)c3ccc4sc5ccccc5c4c3)nn2)cc1` (stereo not drawn) yielded an MIC of 25 µg/mL (≈ 55 µM).

For `O=[N+]([O-])c1ccc(-c2cn(C(CN3CCN(CCO)CC3)c3ccc4sc5ccccc5c4c3)nn2)cc1` (stereo not drawn), the MIC was 12.5 µg/mL (≈ 23.6 µM).

`O=[N+]([O-])c1ccc(-c2cn(C(CN3CCOCC3)c3ccc4sc5ccccc5c4c3)nn2)cc1` (stereo not drawn) gave an MIC of 50 µg/mL (≈ 103 µM).

`Fc1ccc(-c2cn(C(CN3CCSCC3)c3ccc4sc5ccccc5c4c3)nn2)c(Cl)c1` (stereo not drawn) showed an MIC of 12.5 µg/mL (≈ 24.6 µM).

`CCCCc1cn(C(CN2CCSCC2)c2ccc3sc4ccccc4c3c2)nn1` (stereo not drawn) showed an MIC of 25 µg/mL (≈ 57.3 µM).

In the case of `OCCN1CCN(CC(c2ccc3sc4ccccc4c3c2)n2cc(-c3ccc(F)cc3Cl)nn2)CC1` (stereo not drawn), the MIC is reported as 12.5 µg/mL (≈ 23.3 µM).

For `c1ccc(-c2cn(C(CN3CCCCC3)c3ccc4sc5ccccc5c4c3)nn2)cc1` (stereo not drawn), the MIC was 0.78 µg/mL (≈ 1.78 µM).

`CC(C)(C)c1ccc(-c2cn(C(CN3CCCCC3)c3ccc4sc5ccccc5c4c3)nn2)cc1` (stereo not drawn) was tested, and the MIC was 3.12 µg/mL (≈ 6.31 µM).

For `OCCN1CCN(CC(c2ccc3sc4ccccc4c3c2)n2cc(-c3ccccc3)nn2)CC1` (stereo not drawn), the MIC was 12.5 µg/mL (≈ 25.8 µM).

Compound `Fc1ccc(-c2cn(C(CN3CCOCC3)c3ccc4sc5ccccc5c4c3)nn2)c(Cl)c1` (stereo not drawn) has an MIC of 25 µg/mL (≈ 50.7 µM).

Work on `O=[N+]([O-])c1ccc(-c2cn(C(CN3CCSCC3)c3ccc4sc5ccccc5c4c3)nn2)cc1` (stereo not drawn) yielded an MIC of 25 µg/mL (≈ 49.8 µM).

With `CC(C)(C)c1ccc(-c2cn(C(CN3CCOCC3)c3ccc4sc5ccccc5c4c3)nn2)cc1` (stereo not drawn) the MIC was 6.25 µg/mL (≈ 12.6 µM).

`Cc1ccc(-c2cn(C(CN3CCSCC3)c3ccc4sc5ccccc5c4c3)nn2)cc1` (stereo not drawn) was tested, and the MIC was 12.5 µg/mL (≈ 26.6 µM).

In the case of `CCCCc1cn(C(CN2CCCCC2)c2ccc3sc4ccccc4c3c2)nn1` (stereo not drawn), the MIC is reported as 0.78 µg/mL (≈ 1.86 µM).

With `c1ccc(-c2cn(C(CN3CCSCC3)c3ccc4sc5ccccc5c4c3)nn2)cc1` (stereo not drawn) the MIC was 50 µg/mL (≈ 109 µM).

`CC(C)(C)c1ccc(-c2cn(C(CN3CCNCC3)c3ccc4sc5ccccc5c4c3)nn2)cc1` (stereo not drawn) gave an MIC of 6.25 µg/mL (≈ 12.6 µM).

Compound `CC[C@@H](CO)NCCN[C@@H](CC)CO` [ETHAMBUTOL] has an MIC of 3.13 µg/mL (≈ 15.3 µM).

`NNC(=O)c1ccncc1` [ISONIAZID] gave an MIC of 0.1 µg/mL (≈ 0.729 µM).

`NC(=O)c1cnccn1` [PYRAZINAMIDE] showed an MIC of 50 µg/mL (≈ 406 µM).
